{"source": "ChEMBL document CHEMBL1159084", "about": "“Synthesis and structure-activity relationship of 1,2,4-triazole-containing diarylpyrazolyl carboxamide as CB1 cannabinoid receptor-ligand” (Bioorg Med Chem, 2010)"}
{"target": "Cannabinoid receptor 1 (Rattus norvegicus, UniProt P20272)", "sequence (P20272 whole entry)": "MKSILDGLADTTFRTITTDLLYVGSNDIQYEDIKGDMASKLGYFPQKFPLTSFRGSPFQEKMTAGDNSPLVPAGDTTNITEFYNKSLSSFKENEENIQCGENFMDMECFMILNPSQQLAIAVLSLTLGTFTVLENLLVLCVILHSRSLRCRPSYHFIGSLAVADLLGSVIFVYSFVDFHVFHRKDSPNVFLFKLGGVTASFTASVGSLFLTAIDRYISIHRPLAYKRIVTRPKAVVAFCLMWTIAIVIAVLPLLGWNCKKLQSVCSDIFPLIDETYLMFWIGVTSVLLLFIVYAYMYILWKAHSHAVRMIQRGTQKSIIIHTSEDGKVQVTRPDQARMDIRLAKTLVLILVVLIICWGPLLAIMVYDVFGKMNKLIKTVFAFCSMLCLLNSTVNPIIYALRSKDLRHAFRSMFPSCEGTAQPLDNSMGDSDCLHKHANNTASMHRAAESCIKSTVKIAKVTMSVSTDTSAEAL", "assay": "Displacement of [3H]CP-55940 from CB1 receptor in Sprague-Dawley rat cerebellar membrane", "parameters": "species or system Cerebellum", "how_it_was_run": "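Membranes came from cerebella of male Sprague Dawley rats (200–300 g), homogenized in TME buffer (50 mM Tris–HCl, 1 mM EDTA, 3 mM MgCl2, pH 7.4) and spun at 48,000g for 30 min at 4 °C. They were incubated 1 h at 30 °C in TME with 0.5% fatty-acid-free BSA, then filtered on PEI-soaked GF/B, washed and counted by scintillation. IC50 values are from single determinations.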", "units": {"IC50": "nM"}}
{"smiles": "O=C(NCC1CCCCC1)c1nn(-c2ccc(Cl)cc2Cl)c(-c2ccc(Br)cc2)c1Cn1cncn1", "IC50": 20.5}
{"smiles": "O=C(NNC(=O)C1CCCCC1)c1nn(-c2ccc(Cl)cc2Cl)c(-c2ccc(Cl)cc2)c1Cn1cncn1", "IC50": 189}
{"smiles": "O=C(NC1(C(F)(F)F)CCC1)c1nn(-c2ccc(Cl)cc2Cl)c(-c2ccc(Cl)cc2)c1Cn1cncn1", "IC50": 4.67}
{"smiles": "O=C(c1nn(-c2ccccc2Cl)c(-c2ccc(Cl)cc2)c1Cn1cncn1)N1CCN(c2ccccc2)CC1", "IC50": 11.5}
{"smiles": "O=C(c1nn(-c2ccc(Cl)cc2Cl)c(-c2ccc(Cl)cc2)c1Cn1cncn1)N1CCN(c2ccccc2)CC1", "IC50": 8.88}
{"smiles": "O=C(c1nn(-c2ccc(Cl)cc2Cl)c(-c2ccc(Cl)cc2)c1Cn1cncn1)N1CCN(c2ncccn2)CC1", "IC50": 56}
{"smiles": "O=C(NC1CCCCCC1)c1nn(-c2ccccc2Cl)c(-c2ccc(Cl)cc2)c1Cn1cncn1", "IC50": 9.7}
{"smiles": "O=C(NC1CCCC1)c1nn(-c2ccc(Cl)cc2Cl)c(-c2ccc(Cl)cc2)c1Cn1cncn1", "IC50": 6.9}
{"smiles": "O=C(NC1CCCCC1)c1nn(-c2ccc(Cl)cc2Cl)c(-c2ccc(Cl)cc2)c1Cn1cncn1", "IC50": 3.77}
{"smiles": "CC(NC(=O)c1nn(-c2ccccc2Cl)c(-c2ccc(Br)cc2)c1Cn1cncn1)C(C)(C)C", "note": "(stereo not given)", "IC50": 6}
{"smiles": "CCN1CCCC1CNC(=O)c1nn(-c2ccc(Cl)cc2Cl)c(-c2ccc(Cl)cc2)c1Cn1cncn1", "note": "(stereo not given)", "IC50": 4020}
{"smiles": "O=C(NC1(C(F)(F)F)CC1)c1nn(-c2ccc(Cl)cc2Cl)c(-c2ccc(Cl)cc2)c1Cn1cncn1", "IC50": 4.5}
{"smiles": "O=C(c1nn(-c2ccccc2Cl)c(-c2ccc(Br)cc2)c1Cn1cncn1)N1CCN(c2ncccn2)CC1", "IC50": 22.3}
{"smiles": "O=C(NC1(c2ccc(Cl)cc2)CC1)c1nn(-c2ccc(Cl)cc2Cl)c(-c2ccc(Br)cc2)c1Cn1cncn1", "IC50": 2.8}
{"smiles": "O=C(NCc1ccccn1)c1nn(-c2ccccc2Cl)c(-c2ccc(Br)cc2)c1Cn1cncn1", "IC50": 63.4}
{"smiles": "O=C(NN1CCCCC1)c1nn(-c2ccc(Cl)cc2Cl)c(-c2ccc(Cl)cc2)c1Cn1cncn1", "IC50": 3.83}
{"smiles": "O=C(NC1CCCCCC1)c1nn(-c2ccc(Cl)cc2Cl)c(-c2ccc(Cl)cc2)c1Cn1cncn1", "IC50": 11.2}
{"smiles": "CC(C)(NC(=O)c1nn(-c2ccc(Cl)cc2Cl)c(-c2ccc(Cl)cc2)c1Cn1cncn1)c1ccc(Cl)cc1", "IC50": 3.33}
{"smiles": "CC(C)(C)NC(=O)c1nn(-c2ccc(Cl)cc2Cl)c(-c2ccc(Cl)cc2)c1Cn1cncn1", "IC50": 4.9}
{"smiles": "O=C(NC1(C(F)(F)F)CCC1)c1nn(-c2ccccc2Cl)c(-c2ccc(Br)cc2)c1Cn1cncn1", "IC50": 7.48}
{"smiles": "CN1CCN(C(=O)c2nn(-c3ccc(Cl)cc3Cl)c(-c3ccc(Br)cc3)c2Cn2cncn2)CC1", "IC50": 1340}
{"smiles": "O=C(NC1(C(F)(F)F)CC1)c1nn(-c2ccccc2Cl)c(-c2ccc(Br)cc2)c1Cn1cncn1", "IC50": 9.15}
{"smiles": "CC(C)(NC(=O)c1nn(-c2ccc(Cl)cc2Cl)c(-c2ccc(Br)cc2)c1Cn1cncn1)c1ccc(Cl)cc1", "IC50": 2.99}
{"smiles": "O=C(N[C@H]1CCCC[C@@H]1O)c1nn(-c2ccc(Cl)cc2Cl)c(-c2ccc(Cl)cc2)c1Cn1cncn1", "IC50": 60.7}
{"smiles": "CC(NC(=O)c1nn(-c2ccc(Cl)cc2Cl)c(-c2ccc(Cl)cc2)c1Cn1cncn1)c1ccc(Br)cc1", "note": "(stereo not given)", "IC50": 2.6}
{"smiles": "O=C(NC1CCCCC1)c1nn(-c2ccc(Cl)cc2Cl)c(-c2ccc(Br)cc2)c1Cn1cncn1", "IC50": 4.38}
{"smiles": "CC1CCCC(C)N1NC(=O)c1nn(-c2ccc(Cl)cc2Cl)c(-c2ccc(Cl)cc2)c1Cn1cncn1", "note": "(stereo not given)", "IC50": 11.4}
{"smiles": "O=C(NN1CCCCC1)c1nn(-c2ccccc2Cl)c(-c2ccc(Br)cc2)c1Cn1cncn1", "IC50": 5.23}
{"smiles": "CC(C)(C)NC(=O)c1nn(-c2ccc(Cl)cc2Cl)c(-c2ccc(Br)cc2)c1Cn1cncn1", "IC50": 2.9}
{"smiles": "O=C(NCC1CCCCC1)c1nn(-c2ccccc2Cl)c(-c2ccc(Cl)cc2)c1Cn1cncn1", "IC50": 12.2}
{"smiles": "O=C(NC1CCCCCC1)c1nn(-c2ccc(Cl)cc2Cl)c(-c2ccc(Br)cc2)c1Cn1cncn1", "IC50": 8.49}
{"smiles": "CCN1CCN(C(=O)c2nn(-c3ccccc3Cl)c(-c3ccc(Cl)cc3)c2Cn2cncn2)CC1", "IC50": 1050}
{"smiles": "Cc1cccc(N2CCN(C(=O)c3nn(-c4ccc(Cl)cc4Cl)c(-c4ccc(Br)cc4)c3Cn3cncn3)CC2)c1C", "IC50": 3.8}
{"smiles": "O=C(NNC(=O)C1(c2ccc(Cl)cc2)CC1)c1nn(-c2ccc(Cl)cc2Cl)c(-c2ccc(Cl)cc2)c1Cn1cncn1", "IC50": 44.5}
{"smiles": "O=C(NC1(C(F)(F)F)CCC1)c1nn(-c2ccccc2Cl)c(-c2ccc(Cl)cc2)c1Cn1cncn1", "IC50": 5.14}
{"smiles": "CC(C)(NC(=O)c1nn(-c2ccccc2Cl)c(-c2ccc(Cl)cc2)c1Cn1cncn1)c1ccc(Cl)cc1", "IC50": 7.7}
{"smiles": "O=C(c1nn(-c2ccc(Cl)cc2Cl)c(-c2ccc(Br)cc2)c1Cn1cncn1)N1CCN(c2ncccn2)CC1", "IC50": 27.7}
{"smiles": "O=C(NCc1ccccn1)c1nn(-c2ccc(Cl)cc2Cl)c(-c2ccc(Cl)cc2)c1Cn1cncn1", "IC50": 74.8}
{"smiles": "CCCCC(CC)CNC(=O)c1nn(-c2ccc(Cl)cc2Cl)c(-c2ccc(Cl)cc2)c1Cn1cncn1", "note": "(stereo not given)", "IC50": 20.2}
{"smiles": "O=C(NCc1ccccc1)c1nn(-c2ccc(Cl)cc2Cl)c(-c2ccc(Br)cc2)c1Cn1cncn1", "IC50": 13}
{"smiles": "O=C(c1nn(-c2ccc(Cl)cc2Cl)c(-c2ccc(Cl)cc2)c1Cn1cncn1)N1CCN(c2cccc(Cl)c2)CC1", "IC50": 7.33}
{"smiles": "C[C@H]1CCCC[C@@H]1NC(=O)c1nn(-c2ccc(Cl)cc2Cl)c(-c2ccc(Cl)cc2)c1Cn1cncn1", "IC50": 12.9}
{"smiles": "CCC(C)(C)NC(=O)c1nn(-c2ccc(Cl)cc2Cl)c(-c2ccc(Br)cc2)c1Cn1cncn1", "IC50": 3.67}
{"smiles": "CCC(C)(C)NC(=O)c1nn(-c2ccccc2Cl)c(-c2ccc(Cl)cc2)c1Cn1cncn1", "IC50": 11.9}
{"smiles": "O=C(NC1(c2ccccc2)CC1)c1nn(-c2ccc(Cl)cc2Cl)c(-c2ccc(Cl)cc2)c1Cn1cncn1", "IC50": 5.1}
{"smiles": "CCC(C)(C)NC(=O)c1nn(-c2ccccc2Cl)c(-c2ccc(Br)cc2)c1Cn1cncn1", "IC50": 8.99}
{"smiles": "O=C(NC1(c2ccc(Cl)cc2)CC1)c1nn(-c2ccccc2Cl)c(-c2ccc(Cl)cc2)c1Cn1cncn1", "IC50": 9.03}
{"smiles": "Cc1cccc(N2CCN(C(=O)c3nn(-c4ccccc4Cl)c(-c4ccc(Cl)cc4)c3Cn3cncn3)CC2)c1C", "IC50": 6.09}
{"smiles": "O=C(c1nn(-c2ccccc2Cl)c(-c2ccc(Br)cc2)c1Cn1cncn1)N1CCN(c2ccccc2)CC1", "IC50": 8.01}
{"smiles": "O=C(c1nn(-c2ccc(Cl)cc2Cl)c(-c2ccc(Br)cc2)c1Cn1cncn1)N1CCN(c2cccc(Cl)c2Cl)CC1", "IC50": 5.74}
{"smiles": "CCC(C)(C)NC(=O)c1nn(-c2ccc(Cl)cc2Cl)c(-c2ccc(Cl)cc2)c1Cn1cncn1", "IC50": 3.01}
{"smiles": "CN1CCN(C(=O)c2nn(-c3ccccc3Cl)c(-c3ccc(Br)cc3)c2Cn2cncn2)CC1", "IC50": 901}
{"smiles": "O=C(c1nn(-c2ccccc2Cl)c(-c2ccc(Cl)cc2)c1Cn1cncn1)N1CCN(c2cccc(Cl)c2)CC1", "IC50": 4.08}
{"smiles": "O=C(c1nn(-c2ccc(Cl)cc2Cl)c(-c2ccc(Br)cc2)c1Cn1cncn1)N1CCN(c2ccccc2)CC1", "IC50": 12.5}
{"smiles": "CC(NC(=O)c1nn(-c2ccc(Cl)cc2Cl)c(-c2ccc(Br)cc2)c1Cn1cncn1)c1ccc(Cl)cc1Cl", "note": "(stereo not given)", "IC50": 2.2}
{"smiles": "CCN1CCN(C(=O)c2nn(-c3ccc(Cl)cc3Cl)c(-c3ccc(Br)cc3)c2Cn2cncn2)CC1", "IC50": 285}
{"smiles": "O=C(NC1(C(F)(F)F)CC1)c1nn(-c2ccccc2Cl)c(-c2ccc(Cl)cc2)c1Cn1cncn1", "IC50": 4.75}
{"smiles": "O=C(c1nn(-c2ccc(Cl)cc2Cl)c(-c2ccc(Cl)cc2)c1Cn1cncn1)N1CCN(c2cccc(Cl)c2Cl)CC1", "IC50": 5.5}
{"smiles": "O=C(NCc1ccccc1)c1nn(-c2ccc(Cl)cc2Cl)c(-c2ccc(Cl)cc2)c1Cn1cncn1", "IC50": 19.2}
{"smiles": "CC(NC(=O)c1nn(-c2ccc(Cl)cc2Cl)c(-c2ccc(Cl)cc2)c1Cn1cncn1)C(C)(C)C", "note": "(stereo not given)", "IC50": 8.44}
{"smiles": "O=C(NN1CCCCC1)c1nn(-c2ccc(Cl)cc2Cl)c(-c2ccc(Br)cc2)c1Cn1cncn1", "IC50": 5.11}
{"smiles": "O=C(NCc1ccccc1)c1nn(-c2ccccc2Cl)c(-c2ccc(Cl)cc2)c1Cn1cncn1", "IC50": 14.1}
{"smiles": "CC(C)(C)NC(=O)c1nn(-c2ccccc2Cl)c(-c2ccc(Br)cc2)c1Cn1cncn1", "IC50": 7.9}
{"smiles": "CC(NC(=O)c1nn(-c2ccc(Cl)cc2Cl)c(-c2ccc(Cl)cc2)c1Cn1cncn1)c1ccc(Cl)cc1Cl", "note": "(stereo not given)", "IC50": 2.6}
{"smiles": "O=C(NCC1CCCCC1)c1nn(-c2ccc(Cl)cc2Cl)c(-c2ccc(Cl)cc2)c1Cn1cncn1", "IC50": 22.8}
{"smiles": "O=C(NC1(c2ccccc2)CC1)c1nn(-c2ccc(Cl)cc2Cl)c(-c2ccc(Br)cc2)c1Cn1cncn1", "IC50": 7.86}
{"smiles": "C[C@@H]1CCCC[C@@H]1NC(=O)c1nn(-c2ccc(Cl)cc2Cl)c(-c2ccc(Cl)cc2)c1Cn1cncn1", "note": "(single isomer, unassigned)", "IC50": 18.3}
{"smiles": "O=C(NC1CCCCC1)c1nn(-c2ccccc2Cl)c(-c2ccc(Cl)cc2)c1Cn1cncn1", "IC50": 6.6}
{"smiles": "O=C(NC1(c2ccccc2)CC1)c1nn(-c2ccccc2Cl)c(-c2ccc(Cl)cc2)c1Cn1cncn1", "IC50": 5.81}
{"smiles": "CC(NC(=O)c1nn(-c2ccccc2Cl)c(-c2ccc(Cl)cc2)c1Cn1cncn1)C(C)(C)C", "note": "(stereo not given)", "IC50": 6.22}
{"smiles": "C[C@H]1CC[C@H](NC(=O)c2nn(-c3ccc(Cl)cc3Cl)c(-c3ccc(Cl)cc3)c2Cn2cncn2)CC1", "IC50": 14.2}
{"smiles": "O=C(NN1CCCCCC1)c1nn(-c2ccc(Cl)cc2Cl)c(-c2ccc(Br)cc2)c1Cn1cncn1", "IC50": 8.23}
{"smiles": "CC(C)(NC(=O)c1nn(-c2ccc(Cl)cc2Cl)c(-c2ccc(Cl)cc2)c1Cn1cncn1)c1ccccc1", "IC50": 7.4}
{"smiles": "O=C(c1nn(-c2ccc(Cl)cc2Cl)c(-c2ccc(Br)cc2)c1Cn1cncn1)N1CCN(c2cccc(Cl)c2)CC1", "IC50": 7.22}
{"smiles": "CCN1CCN(C(=O)c2nn(-c3ccccc3Cl)c(-c3ccc(Br)cc3)c2Cn2cncn2)CC1", "IC50": 303}
{"smiles": "CCNC1(C(N)=O)CCN(C(=O)c2nn(-c3ccc(Cl)cc3Cl)c(-c3ccc(Cl)cc3)c2Cn2cncn2)CC1", "IC50": 878}
{"smiles": "CC(NC(=O)c1nn(-c2ccc(Cl)cc2Cl)c(-c2ccc(Br)cc2)c1Cn1cncn1)C(C)(C)C", "note": "(stereo not given)", "IC50": 4.1}
{"smiles": "CN1CCN(C(=O)c2nn(-c3ccccc3Cl)c(-c3ccc(Cl)cc3)c2Cn2cncn2)CC1", "IC50": 961}
{"smiles": "O=C(NNC(=O)C1(C(F)(F)F)CC1)c1nn(-c2ccc(Cl)cc2Cl)c(-c2ccc(Cl)cc2)c1Cn1cncn1", "IC50": 126}
{"smiles": "O=C(NC1(c2ccc(Cl)cc2)CC1)c1nn(-c2ccc(Cl)cc2Cl)c(-c2ccc(Cl)cc2)c1Cn1cncn1", "IC50": 5.09}
